Broadly, the IC50 is the concentration that gives 50% inhibition. Low readings indicate higher potency, high ones lower potency.

Consider 28 molecules from ChEMBL document CHEMBL4152342, “Novel series of 6-(2-substitutedacetamido)-4-anilinoquinazolines as EGFR-ERK signal transduction inhibitors in MCF-7 breast cancer cells” (Eur J Med Chem, 2018).

The test system of assay [1] is HepG2. The assay is described as follows: Antiproliferative activity against human HepG2 cells after 48 hrs by MTT assay. Type of assay: functional, cell-based. The note with it: HepG2, 48 h. Background: Formazan colour is commonly taken as a measure of viable cells.
A further assay deals with MCF7. Briefly: Antiproliferative activity against human MCF7 cells after 48 hrs by MTT assay. Type of assay: functional, cell-based. The note with it: MCF7, 48 h. An outline of the steps: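 Cells seeded at 30,000 per well, grown 24 h at 37 °C, 5% CO2, then exposed to 5-fold serial dilutions of compound (dissolved in 1% DMSO) for 48 h under same conditions. MTT added at 5 mg/mL; after lysis, absorbance read at 570 nm 4 h later. IC50 taken from exponential viability-versus-concentration curve relative to untreated controls.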

The subject of assay [2] is HepG2. The assay is described as follows: Potency index, ratio of erlotinib IC50 to compound IC50 for human HepG2 cells. In kind it is functional.

In the case of `CN1CCN(CC(=O)Nc2ccc3ncnc(Nc4ccc(Cl)cc4)c3c2)CC1`, the figures for the half-inhibitory concentration (IC50) with HepG2 [1] and in the assay on MCF7 were above 100 µM and 15 µM, respectively.
In the case of `O=C(CN1CCOCC1)Nc1ccc2ncnc(Nc3ccc(Cl)c(C(F)(F)F)c3)c2c1`, the half-maximal inhibitory concentration (IC50) with HepG2 [1] and in the assay on MCF7 was above 100 µM each time.
With `O=C(CN1CCCC1)Nc1ccc2ncnc(Nc3ccc(Cl)cc3)c2c1`, the 50% inhibitory concentration (IC50) worked out at 18 µM in the assay on HepG2 [1] and 16 µM with MCF7.
In the case of `O=C(CN1CCCCC1)Nc1ccc2ncnc(Nc3cccc(C(F)(F)F)c3)c2c1`, the 50% inhibitory concentration (IC50) in the assay on HepG2 [1] and with MCF7 was above 100 µM throughout.
With `O=C(CN1CCCC1)Nc1ccc2ncnc(Nc3ccc(Br)cc3)c2c1`, the IC50 with HepG2 [1] and with MCF7 was above 100 µM each time.
On to `O=C(CN1CCCCC1)Nc1ccc2ncnc(Nc3ccc(Br)cc3)c2c1`, for which the IC50 in the assay with HepG2 [1] and with MCF7 was above 100 µM each time.
Turning to `CN1CCN(CC(=O)Nc2ccc3ncnc(Nc4cccc(C(F)(F)F)c4)c3c2)CC1`, the IC50 in the assay with HepG2 [1] and in the assay on MCF7 was above 100 µM throughout.
On to `O=C(CN1CCOCC1)Nc1ccc2ncnc(Nc3cccc(C(F)(F)F)c3)c2c1`, for which the figures for the concentration for half-maximal inhibition (IC50) in the assay on HepG2 [1] and in the assay with MCF7 were above 100 µM and 15 µM, respectively.
For `O=C(CN1CCOCC1)Nc1ccc2ncnc(Nc3cccc(Br)c3)c2c1`, the values for the IC50 in the assay on HepG2 [1] and in the assay with MCF7 were 19 µM and 15 µM, respectively.
As to `CN1CCN(CC(=O)Nc2ccc3ncnc(Nc4cccc(Br)c4)c3c2)CC1`, the IC50 came to 25.3 µM in the assay with HepG2 [1] and 10 µM in the assay with MCF7.
In the case of `O=C(CN1CCCC1)Nc1ccc2ncnc(Nc3ccc(OCc4ccccc4)cc3)c2c1`, the IC50 in the assay with HepG2 [1] and in the assay with MCF7 was above 100 µM throughout.
Take `O=C(CN1CCOCC1)Nc1ccc2ncnc(Nc3ccc(OCc4ccccc4)cc3)c2c1`: the values for the half-inhibitory concentration (IC50) in the assay with HepG2 [1] and in the assay with MCF7 were above 100 µM and 25 µM, respectively.
Turning to `O=C(CN1CCCCC1)Nc1ccc2ncnc(Nc3cccc(Br)c3)c2c1`, the figures for the IC50 with HepG2 [1] and in the assay with MCF7 were 16 µM and 3 µM, respectively.
For the molecule `CN1CCN(CC(=O)Nc2ccc3ncnc(Nc4cccc(Cl)c4)c3c2)CC1`, the IC50 with HepG2 [1] and in the assay with MCF7 was above 100 µM in each case.
In the case of `O=C(CN1CCCC1)Nc1ccc2ncnc(Nc3cccc(Cl)c3)c2c1`, the IC50 with HepG2 [1] and with MCF7 was above 100 µM in each case.
With `O=C(CN1CCCCC1)Nc1ccc2ncnc(Nc3ccc(Cl)cc3)c2c1`, the IC50 is 16 µM in the assay on HepG2 [1] and above 100 µM with MCF7.
In the case of `CN1CCN(CC(=O)Nc2ccc3ncnc(Nc4ccc(Cl)c(C(F)(F)F)c4)c3c2)CC1`, the IC50 was 25.3 µM with HepG2 [1] and above 100 µM in the assay with MCF7.
On to `O=C(CN1CCOCC1)Nc1ccc2ncnc(Nc3ccc(Cl)cc3)c2c1`, for which the half-maximal inhibitory concentration (IC50) in the assay with HepG2 [1] and with MCF7 was above 100 µM each time.
On to `O=C(CN1CCCC1)Nc1ccc2ncnc(Nc3ccc(Cl)c(C(F)(F)F)c3)c2c1`, for which the IC50 in the assay with HepG2 [1] and in the assay on MCF7 was above 100 µM each time.
As for `O=C(CN1CCCCC1)Nc1ccc2ncnc(Nc3ccc(Cl)c(C(F)(F)F)c3)c2c1`, the half-maximal inhibitory concentration (IC50) in the assay on HepG2 [1] and in the assay on MCF7 was above 100 µM in each case.
Take `O=C(CN1CCOCC1)Nc1ccc2ncnc(Nc3cccc(Cl)c3)c2c1`: the IC50 in the assay on HepG2 [1] and in the assay with MCF7 was above 100 µM throughout.
Take `O=C(CN1CCCC1)Nc1ccc2ncnc(Nc3cccc(Br)c3)c2c1`: the IC50 in the assay on HepG2 [1] is above 100 µM; in the assay with MCF7 it was 12 µM.
Turning to `CN1CCN(CC(=O)Nc2ccc3ncnc(Nc4ccc(Br)cc4)c3c2)CC1`, the half-inhibitory concentration (IC50) with HepG2 [1] and in the assay with MCF7 was above 100 µM in each case.
On to `O=C(CN1CCCC1)Nc1ccc2ncnc(Nc3cccc(C(F)(F)F)c3)c2c1`, for which the IC50 in the assay on HepG2 [1] was 25.2 µM; in the assay on MCF7, above 100 µM.
In the same order, the values of `O=C(CN1CCOCC1)Nc1ccc2ncnc(Nc3ccc(OCc4cccc(F)c4)cc3)c2c1` are above 100 µM and above 100 µM.
As to `O=C(CN1CCCCC1)Nc1ccc2ncnc(Nc3cccc(Cl)c3)c2c1`, the “Ratio IC50” value in the assay with HepG2 [2] is listed as 2. The IC50 with HepG2 [1] was 12 µM; in the assay on MCF7 it was above 100 µM.
As to `O=C(CN1CCOCC1)Nc1ccc2ncnc(Nc3ccc(Br)cc3)c2c1`, the IC50 in the assay with HepG2 [1] and in the assay with MCF7 was above 100 µM in each case.
On to `O=C(CN1CCCC1)Nc1ccc2ncnc(Nc3ccc(OCc4cccc(F)c4)cc3)c2c1`, for which the IC50 in the assay on HepG2 [1] was determined as 25.1 µM; in the assay with MCF7, 25 µM.
